Experiment [1] has as its system Felis catus. As to the kind of experiment: Change in blood pressure in normotensive anesthetized cat. In kind it is functional. In short, it runs like this: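 Normotensive cats of either sex (2-4 kg) anesthetized with α-chloralose (80 mg/kg iv). Trachea, femoral artery and jugular vein cannulated. Compound given iv at 10 mg/kg, with 1 mg/kg iv used in one case. Mean blood pressure recorded by pressure transducer before and 30 min after dosing, reported as decrease in mmHg.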

The subject of experiment [2] is Rattus norvegicus. The experiment in a line: Antihypertensive activity in renal hypertensive rats 6 hr after oral administration (10 mg/Kg). In kind it is functional. In a few lines: (§1)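 Renal hypertensive rats (5 or 10 per group), 10 mg/kg given orally. Systolic pressure measured indirectly by tail occluding cuff with pulse sensor, once before dosing as control and again at 1, 2, 4, 6 and 8 h. Values are changes in mean systolic pressure from control (mmHg). Significance of control vs posttreatment assessed by Wilcoxon's signed rank test (p < 0.05).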

Experiment [3] deals with Rattus norvegicus. The experiment in a line: Antihypertensive activity in renal hypertensive rats 8 hr after oral administration (10 mg/Kg). In kind it is functional. In short, it runs like this: as §1
Experiment [4] relates to Rattus norvegicus. As to the kind of experiment: Antihypertensive activity in renal hypertensive rats 1 hr after oral administration (10 mg/Kg). The experiment is classed as functional. In short, it runs like this: as §1
The test system of experiment [5] is Rattus norvegicus. As to the kind of experiment: Antihypertensive activity in renal hypertensive rats 2 hr after oral administration (10 mg/Kg). The experiment is classed as functional. In short, it runs like this: as §1
Experiment [6] deals with Rattus norvegicus. As to the kind of experiment: Antihypertensive activity in renal hypertensive rats 4 hr after oral administration (10 mg/Kg). The experiment is classed as functional. In a few lines: as §1
For experiment [7], the system named is Felis catus. The experiment in a line: Control blood pressure in normotensive anesthetized cat at dose 10 mg/Kg iv.

Each structure is given as a SMILES string.

Results on 23 compounds are retold here after ChEMBL document CHEMBL1122079, “Tryptophan analogues. 1. Synthesis and antihypertensive activity of positional isomers” (1982).

As for `COc1ccc2[nH]cc(C(CN)C(=O)OC(C)C)c2c1.Cl` (stereo unspecified), the BP with Felis catus [1] is -48 mmHg; in the experiment on Rattus norvegicus [2] it was 7 mmHg; in the experiment on Rattus norvegicus [3], 13 mmHg; with Rattus norvegicus [4] it was 7 mmHg; in the experiment on Rattus norvegicus [5], -1 mmHg; with Rattus norvegicus [6] it was 13 mmHg. The “control BP” value with Felis catus [7] is on record as 181 mmHg.
For the compound `COC(=O)C(CN)c1c[nH]c2cc(OC)c(OC)cc12.Cl` (stereo unspecified), the BP in the experiment on Felis catus [1] was -16 mmHg; in the experiment on Rattus norvegicus [2] it was -7 mmHg; with Rattus norvegicus [3] it was -2 mmHg; in the experiment on Rattus norvegicus [4], -15 mmHg; in the experiment on Rattus norvegicus [5], -2 mmHg; in the experiment with Rattus norvegicus [6], -4 mmHg. For the same compound, the “control BP” value with Felis catus [7] came to 160 mmHg.
For `CCOC(=O)C(CN)c1c[nH]c2ccc(Br)cc12.Cl` (stereo unspecified), the BP is reported as -18 mmHg with Felis catus [1]; -3 mmHg with Rattus norvegicus [2]; 1 mmHg in the experiment on Rattus norvegicus [3]; -3 mmHg with Rattus norvegicus [4]; -7 mmHg in the experiment on Rattus norvegicus [5]; -2 mmHg in the experiment on Rattus norvegicus [6]. The “control BP” value in the experiment with Felis catus [7] stood at 143 mmHg.
Regarding `COC(=O)C(CN)c1c[nH]c2ccc(F)cc12.Cl` (stereo unspecified), the BP is on record as -30 mmHg with Felis catus [1]; -4 mmHg with Rattus norvegicus [2]; 1 mmHg in the experiment on Rattus norvegicus [3]; -28 mmHg in the experiment with Rattus norvegicus [4]; -18 mmHg in the experiment on Rattus norvegicus [5]; -9 mmHg in the experiment with Rattus norvegicus [6]. Also, in the experiment on Felis catus [7], the “control BP” value is 133 mmHg.
As for `COC(=O)C(CN(C)C)c1c[nH]c2ccccc12` (stereo unspecified), the BP in the experiment with Felis catus [1] was -35 mmHg; in the experiment with Rattus norvegicus [2], 11 mmHg; with Rattus norvegicus [3], 1 mmHg; in the experiment with Rattus norvegicus [4], -2 mmHg; with Rattus norvegicus [5], 0 mmHg; in the experiment on Rattus norvegicus [6], 2 mmHg. The “control BP” value with Felis catus [7] was found to be 145 mmHg.
Consider `NCC(CC(=O)O)c1c[nH]c2ccccc12` (stereo unspecified), for which the BP with Felis catus [1] was -11 mmHg; with Rattus norvegicus [2], -14 mmHg; in the experiment on Rattus norvegicus [3] it was 1 mmHg; with Rattus norvegicus [4] it was -11 mmHg; in the experiment with Rattus norvegicus [5] it was -3 mmHg; in the experiment with Rattus norvegicus [6], -3 mmHg. The “control BP” value in the experiment with Felis catus [7] is 152 mmHg.
On to `CCOC(=O)NCC(c1nnn[nH]1)c1c[nH]c2ccccc12` (stereo unspecified), for which the BP is listed as 5 mmHg in the experiment on Felis catus [1]; -17 mmHg in the experiment on Rattus norvegicus [2]; -15 mmHg in the experiment with Rattus norvegicus [3]; -10 mmHg in the experiment on Rattus norvegicus [4]; -6 mmHg in the experiment with Rattus norvegicus [5]; -24 mmHg with Rattus norvegicus [6]. For the same compound, in the experiment on Felis catus [7], the “control BP” value worked out at 155 mmHg.
Take `CCOC(=O)C(CNC(C)=O)c1cn(C(=O)OCC)c2ccc(OC)cc12` (stereo unspecified): the BP is reported as 0 mmHg in the experiment on Felis catus [1]; -20 mmHg in the experiment on Rattus norvegicus [2]; -14 mmHg with Rattus norvegicus [3]; -15 mmHg in the experiment on Rattus norvegicus [4]; -12 mmHg in the experiment on Rattus norvegicus [5]; -21 mmHg with Rattus norvegicus [6]. Also, the “control BP” value in the experiment on Felis catus [7] is given as 195 mmHg.
Regarding `CCOC(=O)CC(c1nnn[nH]1)c1c[nH]c2ccc(OC)cc12` (stereo unspecified), the BP is given as -11 mmHg in the experiment on Felis catus [1]; -16 mmHg with Rattus norvegicus [2]; -11 mmHg in the experiment on Rattus norvegicus [3]; -16 mmHg with Rattus norvegicus [4]; -21 mmHg in the experiment with Rattus norvegicus [5]; -25 mmHg with Rattus norvegicus [6]. In addition, the “control BP” value with Felis catus [7] was 136 mmHg.
Take `COc1ccc2[nH]cc(C(CN)c3nnn[nH]3)c2c1` (stereo unspecified): the BP is listed as -4 mmHg in the experiment on Felis catus [1]; 3 mmHg in the experiment on Rattus norvegicus [2]; 13 mmHg with Rattus norvegicus [3]; -2 mmHg with Rattus norvegicus [4]; 5 mmHg in the experiment with Rattus norvegicus [5]; -2 mmHg with Rattus norvegicus [6]. For the same compound, the “control BP” value in the experiment on Felis catus [7] was 167 mmHg.
`NCC(CC(=O)O)c1c[nH]c2cc(Cl)ccc12` (stereo unspecified): the BP was 5 mmHg with Felis catus [1]; -9 mmHg with Rattus norvegicus [2]; -2 mmHg in the experiment on Rattus norvegicus [3]; 2 mmHg in the experiment on Rattus norvegicus [4]; 5 mmHg in the experiment on Rattus norvegicus [5]; -9 mmHg in the experiment on Rattus norvegicus [6]. For the same compound, the “control BP” value in the experiment on Felis catus [7] turned out to be 160 mmHg.
As for `CCOC(=O)NCC(c1nnn[nH]1)c1c[nH]c2ccc(OC)cc12` (stereo unspecified), the BP in the experiment on Felis catus [1] is recorded as 5 mmHg; in the experiment with Rattus norvegicus [2] it was 2 mmHg; in the experiment with Rattus norvegicus [3], 0 mmHg; with Rattus norvegicus [4], -2 mmHg; in the experiment with Rattus norvegicus [5] it was 2 mmHg; in the experiment with Rattus norvegicus [6] it was 0 mmHg. The “control BP” value in the experiment with Felis catus [7] amounted to 160 mmHg.
Take `CCOC(=O)C(CNC(C)=O)c1cn(C(=O)OCC)c2ccccc12` (stereo unspecified): the BP in the experiment with Felis catus [1] is reported as -49 mmHg; in the experiment with Rattus norvegicus [2], -22 mmHg; in the experiment on Rattus norvegicus [3], -18 mmHg; in the experiment with Rattus norvegicus [4], -3 mmHg; in the experiment on Rattus norvegicus [5] it was -3 mmHg; in the experiment on Rattus norvegicus [6] it was -18 mmHg. Besides, the “control BP” value with Felis catus [7] is 135 mmHg.
`COC(=O)C(CN)c1c[nH]c2cccc(Cl)c12.Cl` (stereo unspecified): the BP in the experiment with Felis catus [1] is listed as -10 mmHg; in the experiment on Rattus norvegicus [2], -9 mmHg; with Rattus norvegicus [3] it was -8 mmHg; in the experiment with Rattus norvegicus [4], -7 mmHg; in the experiment with Rattus norvegicus [5], -9 mmHg; with Rattus norvegicus [6], -20 mmHg. The “control BP” value with Felis catus [7] worked out at 131 mmHg.
On to `COC(=O)CC(CN)c1c[nH]c2ccccc12` (stereo unspecified), for which the BP with Felis catus [1] is -4 mmHg; with Rattus norvegicus [2], -7 mmHg; in the experiment with Rattus norvegicus [3] it was -1 mmHg; with Rattus norvegicus [4] it was -1 mmHg; with Rattus norvegicus [5], -11 mmHg; with Rattus norvegicus [6] it was 2 mmHg. Moreover, in the experiment on Felis catus [7], the “control BP” value was determined as 184 mmHg.
`CCOC(=O)CC(c1nnn[nH]1)c1c[nH]c2ccccc12` (stereo unspecified): the BP is 2 mmHg in the experiment on Felis catus [1]; -22 mmHg in the experiment with Rattus norvegicus [2]; -7 mmHg in the experiment on Rattus norvegicus [3]; -4 mmHg with Rattus norvegicus [4]; -22 mmHg in the experiment on Rattus norvegicus [5]; -27 mmHg in the experiment with Rattus norvegicus [6]. In addition, the “control BP” value in the experiment on Felis catus [7] stood at 168 mmHg.
Turning to `CCOC(=O)C(C)(N)Cc1c[nH]c2ccc(O)cc12` (stereo unspecified), the BP was 9 mmHg in the experiment on Felis catus [1]; 22 mmHg in the experiment with Rattus norvegicus [2]; 6 mmHg with Rattus norvegicus [3]; -2 mmHg in the experiment with Rattus norvegicus [4]; -7 mmHg with Rattus norvegicus [5]; 14 mmHg in the experiment with Rattus norvegicus [6]. Also, the “control BP” value in the experiment on Felis catus [7] is 142 mmHg.
With `COc1ccc2[nH]cc(C(CNC(C)=O)C(=O)O)c2c1` (stereo unspecified), the BP was -14 mmHg with Felis catus [1]; -28 mmHg with Rattus norvegicus [2]; -8 mmHg with Rattus norvegicus [3]; -16 mmHg with Rattus norvegicus [4]; -18 mmHg with Rattus norvegicus [5]; -24 mmHg in the experiment with Rattus norvegicus [6]. Further, in the experiment on Felis catus [7], the “control BP” value is recorded as 154 mmHg.
Take `CCOC(=O)C(CNC(C)=O)c1cn(C(=O)OCC)c2cc(Cl)ccc12` (stereo unspecified): the BP with Felis catus [1] is given as -2 mmHg; in the experiment on Rattus norvegicus [2], -7 mmHg; in the experiment with Rattus norvegicus [3], -3 mmHg; with Rattus norvegicus [4], -18 mmHg; in the experiment on Rattus norvegicus [5], -12 mmHg; in the experiment on Rattus norvegicus [6], -12 mmHg. Also, the “control BP” value in the experiment with Felis catus [7] amounted to 165 mmHg.
Regarding `CCOC(=O)CC(c1nnn[nH]1)c1c[nH]c2cccc(Cl)c12` (stereo unspecified), the BP in the experiment on Felis catus [1] is reported as -35 mmHg; in the experiment with Rattus norvegicus [2], -2 mmHg; in the experiment on Rattus norvegicus [3], 4 mmHg; with Rattus norvegicus [4], -4 mmHg; in the experiment with Rattus norvegicus [5] it was -12 mmHg; with Rattus norvegicus [6], -5 mmHg. Besides, the “control BP” value with Felis catus [7] stood at 135 mmHg.
With `NCC(C(=O)O)c1c[nH]c2cc(Cl)ccc12` (stereo unspecified), the BP in the experiment on Felis catus [1] is reported as -2 mmHg; in the experiment on Rattus norvegicus [2], -14 mmHg; in the experiment on Rattus norvegicus [3], -9 mmHg; in the experiment on Rattus norvegicus [4], -4 mmHg; in the experiment on Rattus norvegicus [5], -5 mmHg; with Rattus norvegicus [6], -6 mmHg. Besides, the “control BP” value in the experiment on Felis catus [7] is listed as 179 mmHg.
With `COC(=O)C(CN)c1c[nH]c2ccc(OC)cc12.Cl` (stereo unspecified) [INDORENATE HYDROCHLORIDE], the BP with Felis catus [1] was -82 mmHg; with Rattus norvegicus [2], -10 mmHg; with Rattus norvegicus [3], 2 mmHg; in the experiment on Rattus norvegicus [4], -85 mmHg; with Rattus norvegicus [5], -71 mmHg; in the experiment with Rattus norvegicus [6] it was -38 mmHg. Also, the “control BP” value in the experiment on Felis catus [7] turned out to be 162 mmHg.
As for `N[C@@H](Cc1c[nH]c2ccccc12)C(=O)O` [TRYPTOPHAN], the BP is given as -22 mmHg in the experiment with Felis catus [1]; -4 mmHg with Rattus norvegicus [2]; 0 mmHg in the experiment with Rattus norvegicus [3]; -12 mmHg in the experiment with Rattus norvegicus [4]; -9 mmHg in the experiment on Rattus norvegicus [5]; -15 mmHg in the experiment with Rattus norvegicus [6]. In addition, the “control BP” value in the experiment with Felis catus [7] was determined as 165 mmHg.
